Drawing on ChEMBL document CHEMBL1926676, “Antimalarial β-carboline and indolactam alkaloids from Marinactinospora thermotolerans, a deep sea isolate” (J Nat Prod, 2011), this text covers IC50 for nine compounds.

Some results are limits rather than exact numbers.

The term IC50 denotes the point on the concentration scale where inhibition reaches its midpoint.

In assay [1] the test system is MCF7. Description: Cytotoxicity against human MCF7 cells after 48 hrs by MTT assay. The assay is classed as functional, cell-based. The conditions noted are these: MCF7, 48 h. Summed up:
(§1)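 Cells grown in RPMI-1640 with 10% FBS, 37 °C, 5% CO2. Seeded at 2 × 10^3 cells per well and left 12 h. Compounds added in DMSO at various concentrations for 48 h. MTT (1 mg/mL in PBS) then added for 4 h at 37 °C. Formazan dissolved in DMSO and absorbance read.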

Assay [2] has as its system MDA-MB-231. Description: Cytotoxicity against human MDA-MB-231 cells after 48 hrs by MTT assay. It counts as functional, cell-based. The following applies: MDA-MB-231, 48 h. Summed up:
as §1
(Tetrazolium assays rely on reduction of a dye to a coloured formazan, in cell work by metabolically active cells.)

Assay [3] deals with A549. Nature of the assay: Cytotoxicity against human A549 cells after 48 hrs by MTT assay. The assay is classed as functional, cell-based. The following applies: A549, 48 h. Summed up: as §1
Assay [4] has as its system SW1990. Nature of the assay: Cytotoxicity against human SW1990 cells after 48 hrs by MTT assay. The assay is classed as functional, cell-based. The following applies: SW1990, 48 h. Summed up: as §1
Assay [5] relates to HeLa. Description: Cytotoxicity against human HeLa cells after 48 hrs by MTT assay. The assay is classed as functional, cell-based. In short, it runs like this: as §1
The test system of assay [6] is NCI-H460. Nature of the assay: Cytotoxicity against human NCI-H460 cells after 48 hrs by MTT assay. The assay is classed as functional, cell-based. The following applies: NCI-H460, 48 h. Summed up: as §1
Assay [7] relates to DU-145. Nature of the assay: Cytotoxicity against human DU145 cells after 48 hrs by MTT assay. The following applies: DU-145, 48 h. It counts as functional, cell-based. Summed up:
as §1

Assay [8] deals with SMMC-7721. Nature of the assay: Cytotoxicity against human SMMC7721 cells after 48 hrs by MTT assay. The assay is classed as functional, cell-based. The conditions noted are these: SMMC-7721, 48 h. In short, it runs like this:
as §1

Assay [9] deals with Plasmodium falciparum. Nature of the assay: Antiplasmodial activity against multidrug-resistant Plasmodium falciparum Dd2 assessed as parasitaemia after 72 hrs using SYBR Green 1 staining by fluorescence method. It counts as functional, organism-based. The following applies: Dd2, 72 h. Summed up:
(§2)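 Blood-stage P. falciparum cultures at 0.2% parasitemia, 2% hematocrit, given serially diluted compound in quadruplicate; 72 h at 37 °C. Lysis buffer with SYBR Green I (0.2 μL/mL) added, 1 h in dark, then relative fluorescence read. IC50 by nonlinear regression of logistic dose-response curves.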

Assay [10] has as its system Plasmodium falciparum. Description: Antiplasmodial activity against drug-sensitive Plasmodium falciparum 3D7 assessed as parasitaemia after 72 hrs using SYBR Green 1 staining by fluorescence method. The assay is classed as functional, organism-based. The conditions noted are these: 3D7, 72 h. Summed up:
as §2

For `CC(=O)c1nccc2c1[nH]c1ccccc12`, the IC50 in assay [1], in assay [2], in assay [3], in assay [4], in assay [5] and in assay [6] was above 50 µM in each case. For the same compound, the IC50 in [7] and in [8] was above 50 µM in each case.
Regarding `CC(=O)c1nc(C(=O)NCCc2ccc(O)cc2)cc2c1[nH]c1ccccc12`, the IC50 is above 50 µM in assay [1]; above 50 µM in [2]; 15.6 µM in [9]; above 50 µM in assay [3]; above 50 µM in assay [4]; above 50 µM in assay [5]. The IC50 was above 50 µM in [6], above 50 µM in [7], 16.6 µM in [10] and above 50 µM in assay [8].
On to `CC(=O)c1nc(C(=O)NCCc2ccccc2)cc2c1[nH]c1ccccc12`, for which the IC50 in assay [1] is above 50 µM; in [2] it was above 50 µM; in assay [9], 3.38 µM; in assay [3], above 50 µM; in [4] it was above 50 µM; in [5] it was above 50 µM. For the same compound, the IC50 in [6] is above 50 µM; in [7], above 50 µM; in assay [10], 3.09 µM; in assay [8], above 50 µM.
With `C=CC(C)(C)c1ccc2c3c(c[nH]c13)C[C@@H](CO)NC(=O)[C@H]([C@@H](C)CC)N2`, the IC50 is above 50 µM in assay [1]; above 50 µM in assay [2]; 18.7 µM in [9]; above 50 µM in assay [3]; above 50 µM in [4]; above 50 µM in [5]. Moreover, the half-inhibitory concentration (IC50) in assay [6] was above 50 µM; in assay [7] it was above 50 µM; in assay [10] it was 20.8 µM; in assay [8], above 50 µM.
As for `C=CC(C)(C)c1ccc2c3c(c[nH]c13)C[C@@H](CO[C@@H]1O[C@@H](CO)[C@H](O)[C@@H](O)[C@@H]1O)NC(=O)[C@H]([C@@H](C)CC)N2C`, the IC50 in assay [1] was above 50 µM; in assay [2], above 50 µM; in [9] it was 5.03 µM; in assay [3] it was above 50 µM; in assay [4], above 50 µM; in assay [5] it was above 50 µM. Also, the half-inhibitory concentration (IC50) in assay [6] is above 50 µM; in assay [7], above 50 µM; in assay [10], 10.4 µM; in [8], above 50 µM.
On to `COc1ccc(CCNC(=O)c2cc3c([nH]c4ccccc43)c(C(C)=O)n2)cc1` [MARINACARBOLINE A], for which the IC50 in [1] was above 50 µM; in assay [2], above 50 µM; in assay [9], 1.92 µM; in assay [3] it was above 50 µM; in assay [4] it was above 50 µM; in [5], above 50 µM. The IC50 is above 50 µM in [6], above 50 µM in [7], 36 µM in assay [10] and above 50 µM in assay [8].
`CC(=O)c1nc(C(=O)NCCc2c[nH]c3ccccc23)cc2c1[nH]c1ccccc12` [MARINACARBOLINE D]: the IC50 in assay [1] was above 50 µM; in assay [2] it was above 50 µM; in [9] it was 3.59 µM; in assay [3], above 50 µM; in assay [4], above 50 µM; in [5] it was above 50 µM. The IC50 in [6] is above 50 µM; in assay [7], above 50 µM; in [10], 5.39 µM; in [8] it was above 50 µM.
On to `C=CC(C)(C)c1ccc2c3c(c[nH]c13)C[C@@H](CO)NC(=O)[C@H]([C@@H](C)CC)N2C` [METHYLPENDOLMYCIN], for which the IC50 in assay [1], in [2], in assay [3], in [4], in assay [5] and in [6] was above 50 µM in each case. The IC50 in [7] and in [8] was above 50 µM each time.
As for `C=CC(C)(C)c1ccc2c3c(c[nH]c13)C[C@@H](CO)NC(=O)[C@H](C(C)C)N2C` [PENDOLMYCIN], the IC50 in assay [1], in assay [2], in [3], in assay [4], in assay [5] and in assay [6] was above 50 µM in each case. Further, the IC50 in [7] and in assay [8] was above 50 µM throughout.
